These results are taken from ChEMBL document CHEMBL5661964, “Selective in vivo and in vitro effects of a small molecule inhibitor of cyclin-dependent kinase 4” (J Natl Cancer Inst, 2001).

Assay [1] concerns HCT-116. Briefly: Antitumor activity against human HCT-116 cells xenografted in nude mouse assessed as decrease tumor volume at 75 mg/kg, iv administered once per week measured after 29 days. It is filed as functional, organism-based. To be noted: time 29.0 day. An outline of the steps:
(§1)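 Female BALB/c nu/nu mice (19–21 g) received 0.1 mL of HCT116 suspension (1 × 10^7 viable cells/mL, Hanks' buffer) s.c. At day 20 (tumours ~100 mm3), they were randomised into groups of eight. Dosing was i.v. via lateral tail vein at 10 mL/kg for 29 days. Blinded caliper volumes (L × W² × π/6) were taken every 2–4 days. Comparison to […] vehicle controls used one-way ANOVA/Dunnett; log-volume slopes gave growth rate.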

The test system of assay [2] is HCT-116. Briefly: Antitumor activity against human HCT-116 cells xenografted in nude mouse assessed as decrease tumor growth at 75 mg/kg, iv administered once per week measured after 29 days. It counts as functional, organism-based. To be noted: time 29.0 day. Put shortly: as §1

The source made the active and inactive calls. No cut-off for these calls is given here.

`O=c1[nH]cc(F)c(=O)[nH]1`: the outcome in the assay on HCT-116 [1] and with HCT-116 [2] was Active.
